For one data set, the system named is Staphylococcus aureus. Briefly: Antibacterial activity against methicillin-resistant Staphylococcus aureus ATCC 43300 assessed as reduction in microbial growth after 18 hrs by resazurin dye based assay. It is filed as functional. The method in brief:
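Overnight culture at 37 °C, diluted 40-fold in MHB and grown 1.5-2 h to mid-log. Inoculum 5 × 10^5 CFU/mL. Two-fold serial dilutions, final 0.008-32 µg/mL, in duplicate. […] Vancomycin served as the Gram-positive standard.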

Data set [1] has as its system Pseudomonas aeruginosa. Kind of data set: Antibacterial activity against Pseudomonas aeruginosa ATCC 27853 assessed as reduction in microbial growth after 18 hrs by resazurin dye based assay. In kind it is functional. The method in brief: (§1)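 Bacteria grown overnight at 37 °C in LB, NB or MHB, diluted 40-fold into MHB and grown 1.5-2 h to mid-log phase. Inoculum 5 × 10^5 CFU/mL (final), 2-fold serial dilutions, final range 0.008-32 µg/mL, in duplicate. […] Colistin as positive control, Z'-factor >0.4 for plate QC.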

Data set [2] deals with Escherichia coli. Kind of data set: Antibacterial activity against Escherichia coli ATCC 25922 assessed as reduction in microbial growth after 18 hrs by resazurin dye based assay. It is filed as functional. The method in brief: as §1
Data set [3] has as its system Klebsiella pneumoniae. Kind of data set: Antibacterial activity against Klebsiella pneumoniae ATCC 700603 assessed as reduction in microbial growth after 18 hrs by resazurin dye based assay. It is filed as functional. An outline of the steps:
as §1

For data set [4], the system named is Acinetobacter baumannii. Briefly: Antibacterial activity against Acinetobacter baumannii ATCC 19606 assessed as reduction in microbial growth after 18 hrs by resazurin dye based assay. In kind it is functional. The settings on record: ATCC 19606 = CIP 70.34 = JCM 6841. An outline of the steps:
as §1

A further data set deals with Cryptococcus neoformans. Briefly: Antifungal activity against Cryptococcus neoformans ATCC 208821 assessed as reduction in microbial growth after 36 hrs by resazurin dye based assay. It is filed as functional. The method in brief: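 Yeast grown 3 days on YPD agar at 30 °C and diluted in YNB broth to 2.5 × 10^3 CFU/mL. Compounds at 0.008-32 µg/mL final, 2-fold dilutions, in duplicate. After 36 h at 35 °C without shaking, resazurin added at 0.006% final for a further 3 h; MIC read as absorbance at OD570-600. Fluconazole as positive control.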

In data set [5] the test system is Pseudomonas aeruginosa. Briefly: Potentiation of doxycycline-induced antibacterial activity against Pseudomonas aeruginosa ATCC 27853 assessed as complete reduction in visible microbial growth after 18 hrs in presence of 4.5 uM doxycycline by two fold serial dilution method. It is filed as functional. An outline of the steps: (§2)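 Adjuvant test by broth dilution: inoculum 5 × 10^5 CFU in 200 µL MHB. Two-fold serial dilutions of each derivative were given with doxycycline fixed at 2 µg/mL. After 18 h at 37 °C, the value recorded was the lowest adjuvant concentration giving complete absence of visible growth. Three independent repeats.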

Data set [6] can be described thus: Hemolytic activity in rat RBC incubated for 1 hr by Neubauer haemocytometric analysis. In kind it is ADME, cell-based, Erythrocyte. To be noted: red blood cells (erythrocytes).
In the next data set the test system is L6. Briefly: Cytotoxicity against rat L6 cells assessed as reduction in cell viability at 0.123 to 90 ug/ml measured after 72 hrs by Alamar blue based inverted microscopy analysis. The settings on record: l6, 72 h, dose 0.123-90 µg/ml. An outline of the steps:
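Rat skeletal myoblast L6 cells, 4 × 10^4 per well, in RPMI 1640 with L-glutamine and 10% FBS. Seven 3-fold dilutions were tested, 90 to 0.123 µg/mL, for 72 h. Alamar Blue added for 2 h, and fluorescence read at ex 536/em 588 nm. Podophyllotoxin served as reference drug.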

The test system of the next data set is HEK293. Briefly: Cytotoxicity against human HEK293 cells assessed as reduction in cell viability measured after 20 hrs by resazurin based Neubauer haemocytometric analysis. The settings on record: hek293, 20 h. An outline of the steps: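 HEK293 cells plated at 5,000 cells/well in DMEM with 10% FBS onto pre-dispensed compound and incubated 20 h at 37 °C, 5% CO2. Resazurin then added at 100 µM final for 3 h; fluorescence read at ex 560/em 590. Signal normalized to 74 µg/mL tamoxifen (0%) and untreated growth (100%). CC50 obtained from dose-response fit.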

For another data set, the system named is Candida albicans. Briefly: Antifungal activity against Candida albicans ATCC 90028 assessed as reduction in microbial growth after 36 hrs by absorbance at OD530. To be noted: ATCC 90028, 36 h.
The test system of data set [7] is Escherichia coli. Kind of data set: Potentiation of doxycycline-induced antibacterial activity against Escherichia coli ATCC 25922 assessed as complete reduction in visible microbial growth after 18 hrs in presence of 4.5 uM doxycycline by two fold serial dilution method. It is filed as functional. An outline of the steps: as §2
In data set [8] the test system is Klebsiella pneumoniae. Briefly: Potentiation of doxycycline-induced antibacterial activity against Klebsiella pneumoniae ATCC 700603 assessed as complete reduction in visible microbial growth after 18 hrs in presence of 4.5 uM doxycycline by two fold serial dilution method. In kind it is functional.
Data set [9] relates to Acinetobacter baumannii. Kind of data set: Potentiation of doxycycline-induced antibacterial activity against Acinetobacter baumannii AYE assessed as complete reduction in visible microbial growth after 18 hrs in presence of 4.5 uM doxycycline by two fold serial dilution method. In kind it is functional. An outline of the steps:
as §2

A further data set deals with Erythrocyte. Kind of data set: Hemolytic activity in human Erythrocyte incubated for 1 hr by Neubauer haemocytometric analysis. In kind it is ADME, cell-based. The method in brief: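 Human whole blood washed three times in 0.9% NaCl and resuspended at 0.5 × 10^8 cells/mL (haemocytometer count). Cells added to compound plates, shaken 10 min, then incubated 1 h at 37 °C. After centrifugation at 1,000g for 10 min, supernatant absorbance read at OD405. HC10/HC50 obtained by sigmoidal fit against log concentration.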

In ChEMBL document CHEMBL4819066, “Repurposing primaquine as a polyamine conjugate to become an antibiotic adjuvant” (Bioorg Med Chem, 2021) one finds MIC, HC50 and Activity data, which are given here for six molecules.

Some results are limits rather than exact numbers.

Regarding `O=C(CCC(=O)Nc1cccc2cccnc12)NCCCNCCCCCCCCCCNCCCNC(=O)CCC(=O)Nc1cccc2cccnc12.O=C(O)C(F)(F)F.O=C(O)C(F)(F)F`, the MIC is 33.1 µM with Staphylococcus aureus; above 33.1 µM with Pseudomonas aeruginosa [1]; above 33.1 µM with Escherichia coli [2]; above 33.1 µM in the data set with Klebsiella pneumoniae [3]; above 33.1 µM with Acinetobacter baumannii [4]; above 33.1 µM in the data set on Cryptococcus neoformans. Moreover, the MIC is 100 µM in the data set with Pseudomonas aeruginosa [5] and above 33.1 µM in the data set on Candida albicans. Moreover, the 50% haemolytic concentration (HC50) at 1 h in [6] was 30.5 µM. Besides, the Activity result with L6 and with HEK293 was “Non-Toxic” each time.
For the molecule `COc1cc(NC(C)CCCNC(=O)CCC(=O)NCCCNCCCCNCCCNC(=O)CCC(=O)NCCCC(C)Nc2cc(OC)cc3cccnc23)c2ncccc2c1.O=C(O)C(F)(F)F.O=C(O)C(F)(F)F` (configuration not stated), the minimum inhibitory concentration (MIC) was above 33.4 µM in the data set with Staphylococcus aureus; above 33.4 µM in the data set on Pseudomonas aeruginosa [1]; above 33.4 µM with Escherichia coli [2]; above 33.4 µM in the data set with Klebsiella pneumoniae [3]; above 33.4 µM in the data set with Acinetobacter baumannii [4]; 33.4 µM in the data set on Cryptococcus neoformans. Moreover, the MIC in the data set with Pseudomonas aeruginosa [5] was 6.25 µM; with Escherichia coli [7], 50 µM; in the data set on Klebsiella pneumoniae [8] it was above 200 µM; with Acinetobacter baumannii [9] it was above 200 µM; in the data set with Candida albicans, above 33.4 µM. The Activity entry in the data set with Erythrocyte, in the data set with L6 and in the data set on HEK293 was “Non-Toxic” throughout.
For the molecule `COc1cc(NC(=O)CCC(=O)NCCCNCCCCCCCCCCNCCCNC(=O)CCC(=O)Nc2cc(OC)cc3cccnc23)c2ncccc2c1`, the MIC in the data set with Staphylococcus aureus was 3.9 µM; with Pseudomonas aeruginosa [1] it was above 31.2 µM; in the data set with Escherichia coli [2] it was above 31.2 µM; in the data set on Klebsiella pneumoniae [3], above 31.2 µM; in the data set on Acinetobacter baumannii [4] it was above 31.2 µM; with Cryptococcus neoformans, above 31.2 µM. For the same molecule, the values for the minimum inhibitory concentration (MIC) in the data set with Pseudomonas aeruginosa [5] and with Candida albicans were 300 µM and above 31.2 µM, respectively.
As to `COc1cc(NC(=O)CCC(=O)NCCCNCCCCNCCCNC(=O)CCC(=O)Nc2cc(OC)cc3cccnc23)c2ncccc2c1`, the MIC in the data set on Staphylococcus aureus, in the data set on Pseudomonas aeruginosa [1], in the data set on Escherichia coli [2], in the data set on Klebsiella pneumoniae [3], in the data set with Acinetobacter baumannii [4] and in the data set on Cryptococcus neoformans was above 33.9 µM each time. In addition, the minimal inhibitory concentration (MIC) is 200 µM in the data set on Pseudomonas aeruginosa [5] and above 33.9 µM in the data set on Candida albicans.
`O=C(CCC(=O)Nc1ccc2ccccc2n1)NCCCNCCCCCCCCCCNCCCNC(=O)CCC(=O)Nc1ccc2ccccc2n1`: the MIC in the data set with Staphylococcus aureus, in the data set with Pseudomonas aeruginosa [1], with Escherichia coli [2], with Klebsiella pneumoniae [3], in the data set on Acinetobacter baumannii [4] and in the data set with Cryptococcus neoformans was above 33.1 µM in each case. In addition, the MIC is 517 µM with Pseudomonas aeruginosa [5] and above 33.1 µM in the data set on Candida albicans.
As for `O=C(CCC(=O)Nc1cccc2ncccc12)NCCCNCCCCCCCCCCNCCCNC(=O)CCC(=O)Nc1cccc2ncccc12`, the minimal inhibitory concentration (MIC) in the data set on Staphylococcus aureus, in the data set on Pseudomonas aeruginosa [1], with Escherichia coli [2], with Klebsiella pneumoniae [3], with Acinetobacter baumannii [4] and in the data set on Cryptococcus neoformans was above 33.1 µM in each case. The minimal inhibitory concentration (MIC) was 517 µM with Pseudomonas aeruginosa [5] and above 33.1 µM with Candida albicans.
